ChEMBL document CHEMBL1149264, “Discovery of novel phenolic antioxidants as inhibitors of vascular cell adhesion molecule-1 expression for use in chronic inflammatory diseases” (J Med Chem, 2004)
One block for each compound: values may come before it. The source made the active and inactive calls. The rule behind the calls is not given here.

Legend:
[1] = Inhibition of TNF-alpha-stimulated VCAM1 expression in endothelial cells; format: functional, cell-based; conditions: Homo sapiens, Endothelial cell
Rattus norvegicus [2] = organism: Rattus norvegicus; test: Inhibition of artheriosclerosis in allograft recipient rat; format: functional, organism-based
[3] = Inhibition of LPS-induced TNFalpha secretion in human PBMN cells by ELISA; format: functional, cell-based
Outline: (§1)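 Fresh cryopreserved human PBMCs at 1 million cells/mL in lymphocyte growth media-3 were pretreated with compound for 1 h, then stimulated with LPS 1 μg/mL for a further 2 h with compound present. Secreted TNF-α, IL-6 and IL-1β in conditioned media measured by human ELISA, in duplicate (mean ± SD). Experiments repeated at least three times.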

[4] = Inhibition of LPS-induced IL1-beta secretion in human PBMN cells by ELISA; format: functional, cell-based; outline: as §1
[5] = Inhibition of LPS-induced IL6 secretion in human PBMN cells by ELISA; format: functional, cell-based; outline: as §1
[6] = target: T1, Polyunsaturated fatty acid lipoxygenase ALOX15 (Homo sapiens, UniProt P16050); test: Inhibition of 15-lipoxygenase by LMB assay
T1 sequence (P16050 whole entry): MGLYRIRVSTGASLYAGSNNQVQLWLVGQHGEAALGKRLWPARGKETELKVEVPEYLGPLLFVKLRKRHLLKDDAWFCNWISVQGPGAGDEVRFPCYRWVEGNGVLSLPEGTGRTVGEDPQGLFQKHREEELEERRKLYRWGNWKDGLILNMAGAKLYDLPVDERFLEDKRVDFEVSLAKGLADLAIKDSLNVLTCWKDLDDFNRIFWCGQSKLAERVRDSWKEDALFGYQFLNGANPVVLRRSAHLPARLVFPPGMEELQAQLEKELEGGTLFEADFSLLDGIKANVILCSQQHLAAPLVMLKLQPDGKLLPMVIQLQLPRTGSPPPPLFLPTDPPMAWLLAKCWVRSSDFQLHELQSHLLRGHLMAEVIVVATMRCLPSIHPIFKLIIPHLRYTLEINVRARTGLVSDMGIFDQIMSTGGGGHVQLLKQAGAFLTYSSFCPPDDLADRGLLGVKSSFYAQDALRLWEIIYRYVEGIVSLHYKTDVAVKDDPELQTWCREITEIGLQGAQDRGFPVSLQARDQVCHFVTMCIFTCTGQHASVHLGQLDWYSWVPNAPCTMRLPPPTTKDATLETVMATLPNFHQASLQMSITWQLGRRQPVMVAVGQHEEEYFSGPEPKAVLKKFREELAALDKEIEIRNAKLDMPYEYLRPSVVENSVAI

Mus musculus [7] = test: Inhibition of mBSA-induced paw-swelling in DTH BALB/c mouse model at 25 mg/kg, sc; format: functional; conditions: route subcutaneous
Outline: (§2)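 Male BALB/c mice (20-25 g) sensitized on day 0 with intradermal abdominal mBSA (5 mg/mL)/Freund's complete adjuvant 1:1 emulsion. On day 7 challenged with mBSA in the right hind footpad, saline in the left. Compound given s.c. 24 h and 2 h before challenge; cyclosporin A 20 mg/kg as reference. Feet weighed 24 h post-challenge; swelling inhibition relative to vehicle group (100%). ANOVA with Fisher's PLSD.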

Mus musculus [8] = test: Inhibition of mBSA-induced paw-swelling in DTH BALB/c mouse model at 50 mg/kg, sc; format: functional; conditions: route subcutaneous; outline: as §2
PBMN = test: Inhibition of LPS-induced IL1-beta secretion in human PBMN cells at 10 uM by ELISA; format: functional, cell-based; outline: as §1
Syrian golden hamster [9] = test: Effect on LDL level in hypercholesterolemic golden Syrian hamster; format: functional, Mesocricetus auratus; set-up: unit not given here
Outline: (§3)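 Male golden Syrian hamsters (110-120 g), housed singly, given compound mixed into powdered chow at 150 mg/kg/d for two weeks. After an overnight fast and ketamine/xylazine i.p. anesthesia, blood was taken by cardiac puncture or abdominal aorta. Plasma was fractionated by FPLC and lipoprotein cholesterol measured enzymatically. Dunnett's test against controls.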

Syrian golden hamster [10] = test: Effect on HDL level in hypercholesterolemic golden Syrian hamster; format: functional, Mesocricetus auratus; set-up: unit not given here; outline: as §3
Rattus norvegicus [11] = test: Inhibition of paw edema in collagen 2-sensitized orally dosed rat model; format: functional, organism-based

IC50 [1]: 7 µM
Compound: CC(C)(Sc1cc(C(C)(C)C)c(O)c(C(C)(C)C)c1)Sc1ccc(C(C)(C)C)c(OCCC(=O)O)c1C(C)(C)C

IC50 [1]: 41 µM
Compound: CC(=O)OCC(O)COc1c(C(C)(C)C)ccc(SC(C)(C)Sc2cc(C(C)(C)C)c(O)c(C(C)(C)C)c2)c1C(C)(C)C (centres undefined)

IC50 [1]: 26 µM
Compound: CC(C)(Sc1cc(C(C)(C)C)c(O)c(C(C)(C)C)c1)Sc1ccc(C(C)(C)C)c(OC/C(N)=N/O)c1C(C)(C)C

IC50 [1]: 11 µM
Compound: CC(C)(Sc1cc(C(C)(C)C)c(O)c(C(C)(C)C)c1)Sc1cc(C(C)(C)C)c(OCCCC(=O)O)c(C(C)(C)C)c1 [ELSIBUCOL]
Activity (Rattus norvegicus [2]): Active

IC50 [1]: 75 µM
Compound: CC(C)(Sc1cc(C(C)(C)C)c(O)c(C(C)(C)C)c1)Sc1ccc(C(C)(C)C)c(OCC(=O)N[C@@H](CCC(=O)O)C(=O)O)c1C(C)(C)C

IC50 [3]: > 40 µM
IC50 [4]: > 40 µM
IC50 [5]: > 40 µM
Compound: CC(C)(Sc1cc(C(C)(C)C)c(O)c(C(C)(C)C)c1)Sc1cc(C(C)(C)C)c(O)c(C(C)(C)C)c1 [PROBUCOL]

IC50 [1]: 7 µM
Compound: CN(CC(=O)O)C(=O)COc1c(C(C)(C)C)ccc(SC(C)(C)Sc2cc(C(C)(C)C)c(O)c(C(C)(C)C)c2)c1C(C)(C)C

IC50 [1]: 13 µM
Compound: CC(C)(Sc1cc(C(C)(C)C)c(O)c(C(C)(C)C)c1)Sc1ccc(C(C)(C)C)c(OCC(CO)CO)c1C(C)(C)C

IC50 [1]: 75 µM
Compound: C=CC(=O)OCCCCOc1c(C(C)(C)C)ccc(SC(C)(C)Sc2cc(C(C)(C)C)c(O)c(C(C)(C)C)c2)c1C(C)(C)C

IC50 [3]: > 10 µM
IC50 [4]: > 10 µM
IC50 [6]: > 125 µM
IC50 [1]: > 50 µM
IC50 [5]: > 10 µM
Compound: CC(C)(Sc1cc(C(C)(C)C)c(OCC(=O)O)c(C(C)(C)C)c1)Sc1ccc(C(C)(C)C)c(OCC(=O)O)c1C(C)(C)C

IC50 [1]: 33 µM
Compound: CC(=O)OC(CO)COc1c(C(C)(C)C)ccc(SC(C)(C)Sc2cc(C(C)(C)C)c(O)c(C(C)(C)C)c2)c1C(C)(C)C (centres undefined)

IC50 [1]: 6 µM
Compound: CC(C)(Sc1cc(C(C)(C)C)c(O)c(C(C)(C)C)c1)Sc1ccc(C(C)(C)C)c(OCC(=O)NCCC(=O)O)c1C(C)(C)C

IC50 [1]: 6 µM
Compound: CC(C)(Sc1cc(C(C)(C)C)c(O)c(C(C)(C)C)c1)Sc1cc(C(C)(C)C)c(OC(=O)CCC(=O)O)c(C(C)(C)C)c1 [SUCCINOBUCOL]

IC50 [1]: 23 µM
Compound: CC(C)(Sc1cc(C(C)(C)C)c(O)c(C(C)(C)C)c1)Sc1ccc(C(C)(C)C)c(OCCCCC(=O)O)c1C(C)(C)C

IC50 [3]: 4 µM
IC50 [4]: 7.7 µM
IC50 [1]: 6 µM
IC50 [5]: 1.7 µM
Compound: CC(C)(Sc1cc(C(C)(C)C)c(O)c(C(C)(C)C)c1)Sc1ccc(C(C)(C)C)c(OC[C@H](O)[C@@H](O)CO)c1C(C)(C)C
inhibition in vivo at 25 mg/kg (Mus musculus [7]): 29%
inhibition in vivo at 50 mg/kg (Mus musculus [8]): 58%

IC50 [3]: 1.9 µM
IC50 [6]: 10 µM
IC50 [1]: 10 µM
IC50 [5]: 1.6 µM
Compound: CC(C)(Sc1cc(C(C)(C)C)c(O)c(C(C)(C)C)c1)Sc1ccc(C(C)(C)C)c(OC[C@H]2OC(O)[C@H](O)[C@@H](O)[C@@H]2O)c1C(C)(C)C (some centres undefined)
Activity (PBMN): Active
inhibition in vivo at 25 mg/kg (Mus musculus [7]): 29%
inhibition in vivo at 50 mg/kg (Mus musculus [8]): 58%
Activity (Syrian golden hamster [9]): 9
Activity (Syrian golden hamster [10]): 63

IC50 [3]: 3.3 µM
IC50 [4]: 8 µM
IC50 [1]: 1 µM
IC50 [5]: 1.2 µM
Compound: CC(C)(Sc1cc(C(C)(C)C)c(O)c(C(C)(C)C)c1)Sc1ccc(C(C)(C)C)c(OC[C@@H](O)[C@H](O)CO)c1C(C)(C)C
inhibition in vivo at 25 mg/kg (Mus musculus [7]): 29%
inhibition in vivo at 50 mg/kg (Mus musculus [8]): 58%

IC50 [1]: 13 µM
Compound: CC(C)(Sc1cc(C(C)(C)C)c(O)c(C(C)(C)C)c1)Sc1ccc(C(C)(C)C)c(OC[C@@H](O)[C@@H](O)[C@@H](O)CO)c1C(C)(C)C
Activity (Syrian golden hamster [9]): 338
Activity (Syrian golden hamster [10]): 119

IC50 [1]: 13 µM
Compound: CC(C)(Sc1cc(C(C)(C)C)c(O)c(C(C)(C)C)c1)Sc1ccc(C(C)(C)C)c(OC[C@H]2OC(=O)[C@H](O)[C@@H]2O)c1C(C)(C)C

IC50 [3]: 1.8 µM
IC50 [4]: 2.2 µM
IC50 [6]: 12 µM
IC50 [1]: 15 µM
IC50 [5]: 1 µM
Compound: CC(C)(Sc1cc(C(C)(C)C)c(O)c(C(C)(C)C)c1)Sc1ccc(C(C)(C)C)c(OC[C@@H](O)[C@@H](O)[C@H](O)[C@@H](O)CO)c1C(C)(C)C
inhibition in vivo at 25 mg/kg (Mus musculus [7]): 29%
inhibition in vivo at 50 mg/kg (Mus musculus [8]): 58%
Activity (Syrian golden hamster [9]): 30
Activity (Syrian golden hamster [10]): 94

IC50 [1]: 30 µM
Compound: CC(C)(Sc1cc(C(C)(C)C)c(O)c(C(C)(C)C)c1)Sc1ccc(C(C)(C)C)c(OCC(O)CO)c1C(C)(C)C (centres undefined)

IC50 [1]: 16 µM
Compound: CC(C)(Sc1cc(C(C)(C)C)c(O)c(C(C)(C)C)c1)Sc1ccc(C(C)(C)C)c(OCC(O)CNCC(=O)O)c1C(C)(C)C (centres undefined)
Activity (Syrian golden hamster [9]): 190
Activity (Syrian golden hamster [10]): 146

IC50 [1]: 8 µM
Compound: CC(C)(Sc1cc(C(C)(C)C)c(O)c(C(C)(C)C)c1)Sc1ccc(C(C)(C)C)c(OC[C@H]2OC(O)[C@H](O)[C@@H]2O)c1C(C)(C)C (some centres undefined)

IC50 [1]: > 50 µM
Compound: CCOCC(O)COc1c(C(C)(C)C)ccc(SC(C)(C)Sc2cc(C(C)(C)C)c(O)c(C(C)(C)C)c2)c1C(C)(C)C (centres undefined)

IC50 [1]: 35 µM
Compound: CC(C)(Sc1cc(C(C)(C)C)c(O)c(C(C)(C)C)c1)Sc1ccc(C(C)(C)C)c(OC[C@@H](O)[C@@H](O)[C@@H](O)C(=O)O)c1C(C)(C)C
Activity (Syrian golden hamster [9]): 175
Activity (Syrian golden hamster [10]): 173

IC50 [1]: 10 µM
Compound: CC(C)(Sc1cc(C(C)(C)C)c(O)c(C(C)(C)C)c1)Sc1cc(C(C)(C)C)c(OCC(=O)O)c(C(C)(C)C)c1 [CAMOBUCOL]
Activity (Syrian golden hamster [9]): 18
Activity (Syrian golden hamster [10]): 86
Activity (Rattus norvegicus [11]): Dose-dependent effect

IC50 [1]: 55 µM
Compound: CC(C)(Sc1cc(C(C)(C)C)c(O)c(C(C)(C)C)c1)Sc1ccc(C(C)(C)C)c(O/C=C/CO)c1C(C)(C)C

IC50 [1]: 6 µM
Compound: CC(C)(Sc1cc(C(C)(C)C)c(O)c(C(C)(C)C)c1)Sc1ccc(C(C)(C)C)c(OCC(=O)NC(CO)CO)c1C(C)(C)C

IC50 [1]: 30 µM
Compound: CC(C)(Sc1cc(C(C)(C)C)c(O)c(C(C)(C)C)c1)Sc1ccc(C(C)(C)C)c(O/C=C/C(=O)O)c1C(C)(C)C

IC50 [1]: > 50 µM
Compound: CC(=O)O[C@@H]1O[C@H](COc2c(C(C)(C)C)ccc(SC(C)(C)Sc3cc(C(C)(C)C)c(O)c(C(C)(C)C)c3)c2C(C)(C)C)[C@@H](OC(C)=O)[C@H](OC(C)=O)[C@H]1OC(C)=O

IC50 [1]: 6 µM
Compound: CC(C)(Sc1cc(C(C)(C)C)c(O)c(C(C)(C)C)c1)Sc1ccc(C(C)(C)C)c(OCC(=O)NCC(=O)O)c1C(C)(C)C

IC50 [1]: 125 µM
Compound: CC(C)(Sc1cc(C(C)(C)C)c(O)c(C(C)(C)C)c1)Sc1ccc(C(C)(C)C)c(OCCCCO)c1C(C)(C)C
